Active and inactive are the calls of the source. The calls are words filed in the database; no cut-off is given here.
Experiments:
[1] = biological target: T1, Fatty-acid amide hydrolase 1 (Rattus norvegicus) (UniProt P97612); assay: Inhibition of rat histidine tagged FAAH expressed in Escherichia coli at 1 uM by coumarin ester substrate fluorescence assay
T1 sequence (whole entry): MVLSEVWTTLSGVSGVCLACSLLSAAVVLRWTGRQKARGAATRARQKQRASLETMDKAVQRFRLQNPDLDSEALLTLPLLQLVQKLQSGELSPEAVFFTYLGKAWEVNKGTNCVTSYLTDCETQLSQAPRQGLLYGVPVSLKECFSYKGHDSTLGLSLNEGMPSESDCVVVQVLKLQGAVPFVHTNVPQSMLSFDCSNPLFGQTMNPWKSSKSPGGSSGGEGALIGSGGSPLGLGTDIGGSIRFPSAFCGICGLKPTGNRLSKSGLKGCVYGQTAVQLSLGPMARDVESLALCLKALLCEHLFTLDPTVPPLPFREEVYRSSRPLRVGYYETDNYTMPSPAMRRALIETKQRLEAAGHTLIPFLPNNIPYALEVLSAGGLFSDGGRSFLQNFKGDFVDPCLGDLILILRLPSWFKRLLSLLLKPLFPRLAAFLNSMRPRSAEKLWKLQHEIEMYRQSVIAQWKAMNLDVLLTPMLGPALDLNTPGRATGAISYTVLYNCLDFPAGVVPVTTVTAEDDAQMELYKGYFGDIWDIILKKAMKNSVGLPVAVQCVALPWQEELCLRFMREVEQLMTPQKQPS

[2] = biological target: T2, Diacylglycerol lipase-alpha (Homo sapiens) (UniProt Q9Y4D2); assay: Inhibition of human DAGLalpha expressed in HEK293T cell membrane using [14C]SAG substrate at 10 uM in presence of 0.015% Triton X-100 by scintillation counting based radio-TLC assay; format: cell membranes; conditions: HEK-293T
T2 sequence (whole entry): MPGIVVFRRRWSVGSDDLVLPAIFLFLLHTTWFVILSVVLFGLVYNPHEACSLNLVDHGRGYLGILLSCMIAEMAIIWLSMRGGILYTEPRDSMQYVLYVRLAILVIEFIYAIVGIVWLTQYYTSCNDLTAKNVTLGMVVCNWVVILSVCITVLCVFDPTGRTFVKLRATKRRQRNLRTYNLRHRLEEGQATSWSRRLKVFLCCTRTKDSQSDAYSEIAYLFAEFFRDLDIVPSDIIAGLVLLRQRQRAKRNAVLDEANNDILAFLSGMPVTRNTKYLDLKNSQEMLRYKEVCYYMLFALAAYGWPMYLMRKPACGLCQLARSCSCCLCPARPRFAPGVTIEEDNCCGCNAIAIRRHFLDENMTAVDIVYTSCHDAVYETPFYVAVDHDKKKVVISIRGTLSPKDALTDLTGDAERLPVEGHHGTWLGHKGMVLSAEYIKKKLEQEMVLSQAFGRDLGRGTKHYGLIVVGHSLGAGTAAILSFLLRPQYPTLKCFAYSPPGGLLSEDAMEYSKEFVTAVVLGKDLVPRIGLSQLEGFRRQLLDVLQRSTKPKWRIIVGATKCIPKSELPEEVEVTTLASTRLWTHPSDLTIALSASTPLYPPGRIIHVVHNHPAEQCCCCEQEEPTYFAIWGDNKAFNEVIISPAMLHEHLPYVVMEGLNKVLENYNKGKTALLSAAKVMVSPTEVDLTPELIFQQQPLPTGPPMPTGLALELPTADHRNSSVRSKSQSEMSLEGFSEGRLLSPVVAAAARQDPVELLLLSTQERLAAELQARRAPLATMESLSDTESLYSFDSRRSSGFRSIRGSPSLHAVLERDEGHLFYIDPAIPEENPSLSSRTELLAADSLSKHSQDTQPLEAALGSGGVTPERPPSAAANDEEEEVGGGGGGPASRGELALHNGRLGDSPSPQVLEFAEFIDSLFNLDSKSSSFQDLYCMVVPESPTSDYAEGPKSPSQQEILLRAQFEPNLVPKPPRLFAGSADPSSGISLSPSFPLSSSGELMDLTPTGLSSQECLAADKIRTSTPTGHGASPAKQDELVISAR
Method in brief: (§1)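 Sonicated HEK293T protein (100 μg) in 50 mM Tris pH 7.4 with 10 mM CaCl2. Inhibitor in DMSO (10% DMSO standard) preincubated 15 min at 37 °C. [14C]SAG was added to 20 μM final for 20 min at 37 °C, with Triton X-100 where the line states it. Quenched with 2:1 CHCl3/MeOH. Silica TLC in CHCl3/MeOH/NH4OH 86:14:0.75, then 12 h phosphorimaging. Activity = (2-AG+AA)/(2-AG+AA+SAG). Background-subtracted; n=1–2.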

[3] = species: Sus scrofa; assay: Inhibition of porcine pancreatic lipase type 2 at 10 uM by FRET assay
[4] = biological target: T1, Fatty-acid amide hydrolase 1 (Rattus norvegicus); assay: Inhibition of rat histidine tagged FAAH expressed in Escherichia coli at 10 uM by coumarin ester substrate fluorescence assay
[5] = biological target: T3, Monoglyceride lipase (Homo sapiens) (UniProt Q99685); assay: Inhibition of human N-terminal histidine tagged full length MAGL expressed in Escherichia coli at 100 nM by coumarin ester substrate fluorescence assay
T3 sequence (whole entry): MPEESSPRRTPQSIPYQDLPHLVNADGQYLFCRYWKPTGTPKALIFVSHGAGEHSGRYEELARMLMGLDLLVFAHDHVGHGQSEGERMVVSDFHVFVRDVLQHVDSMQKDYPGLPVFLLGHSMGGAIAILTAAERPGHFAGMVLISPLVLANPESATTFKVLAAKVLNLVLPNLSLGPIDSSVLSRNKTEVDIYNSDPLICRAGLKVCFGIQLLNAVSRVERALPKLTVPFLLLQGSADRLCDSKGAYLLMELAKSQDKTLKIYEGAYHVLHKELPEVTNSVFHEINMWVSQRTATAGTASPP

[6] = biological target: T2, Diacylglycerol lipase-alpha (Homo sapiens); assay: Inhibition of human DAGLalpha expressed in HEK293T cell membrane using [14C]SAG substrate at 10 uM using JZL184 pretreated protein in detergent free solution by […]; format: cell-based; conditions: HEK-293T
[7] = biological target: T3, Monoglyceride lipase (Homo sapiens); assay: Inhibition of human N-terminal histidine tagged full length MAGL expressed in Escherichia coli at 10 uM by coumarin ester substrate fluorescence assay
[8] = system: Bacteria; assay: Inhibition of bacterial lipoprotein lipase at 10 uM by FRET assay
[9] = biological target: T4, Fatty-acid amide hydrolase 1 (Rattus norvegicus, UniProt P97612); assay: Inhibition of rat histidine tagged FAAH expressed in Escherichia coli by coumarin ester substrate fluorescence assay
T4 sequence (P97612 whole entry): T1 sequence (whole entry)

[10] = biological target: T5, Diacylglycerol lipase-alpha (Mus musculus) (UniProt Q6WQJ1); assay: Inhibition of mouse DAGLalpha expressed in HEK293T cell membrane using [14C]SAG substrate at 10 nM by scintillation counting based radio-TLC assay; format: cell membranes; conditions: HEK-293T
T5 sequence (whole entry): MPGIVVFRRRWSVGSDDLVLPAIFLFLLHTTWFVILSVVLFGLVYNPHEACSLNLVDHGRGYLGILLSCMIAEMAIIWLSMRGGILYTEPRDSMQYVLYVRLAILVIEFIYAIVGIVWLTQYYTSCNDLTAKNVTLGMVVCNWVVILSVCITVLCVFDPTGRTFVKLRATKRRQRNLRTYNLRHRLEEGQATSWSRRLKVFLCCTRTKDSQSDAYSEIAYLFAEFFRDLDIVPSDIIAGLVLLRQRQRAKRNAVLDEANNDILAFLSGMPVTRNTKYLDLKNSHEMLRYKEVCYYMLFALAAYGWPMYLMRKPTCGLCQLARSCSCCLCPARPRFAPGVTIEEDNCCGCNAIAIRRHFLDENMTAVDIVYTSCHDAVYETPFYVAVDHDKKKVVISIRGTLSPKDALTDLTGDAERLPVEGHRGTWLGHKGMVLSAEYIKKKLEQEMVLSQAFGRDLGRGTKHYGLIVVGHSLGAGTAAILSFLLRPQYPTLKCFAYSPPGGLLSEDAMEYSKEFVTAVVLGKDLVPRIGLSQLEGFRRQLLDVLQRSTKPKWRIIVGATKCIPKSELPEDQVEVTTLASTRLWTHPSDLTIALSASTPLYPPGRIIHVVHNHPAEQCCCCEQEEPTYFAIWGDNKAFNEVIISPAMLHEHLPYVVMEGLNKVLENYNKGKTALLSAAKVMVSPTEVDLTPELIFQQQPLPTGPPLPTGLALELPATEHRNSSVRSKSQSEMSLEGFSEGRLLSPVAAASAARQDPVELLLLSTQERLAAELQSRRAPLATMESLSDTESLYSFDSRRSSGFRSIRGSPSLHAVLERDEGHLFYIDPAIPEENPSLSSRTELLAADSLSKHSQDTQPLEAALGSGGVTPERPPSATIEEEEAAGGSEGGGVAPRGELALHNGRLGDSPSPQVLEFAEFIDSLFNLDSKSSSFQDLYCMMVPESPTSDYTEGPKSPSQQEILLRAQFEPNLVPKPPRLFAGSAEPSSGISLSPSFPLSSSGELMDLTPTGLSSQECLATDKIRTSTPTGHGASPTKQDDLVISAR

[11] = biological target: T2, Diacylglycerol lipase-alpha (Homo sapiens); assay: Inhibition of human DAGLalpha expressed in HEK293T cell membrane using [14C]SAG substrate at 10 uM in presence of 0.05% Triton X-100 by scintillation counting based radio-TLC assay; format: cell membranes; conditions: HEK-293T; method in brief: as §1
[12] = biological target: T2, Diacylglycerol lipase-alpha (Homo sapiens); assay: Inhibition of human DAGLalpha expressed in HEK293T cell membrane using [14C]SAG substrate at 10 uM in presence of 0.05% Triton X-100 by […]; format: cell-based; conditions: HEK-293T
[13] = biological target: T2, Diacylglycerol lipase-alpha (Homo sapiens); assay: Inhibition of human DAGLalpha expressed in HEK293T cell membrane using [14C]SAG substrate at 10 uM in detergent free solution by […]; format: cell-based; conditions: HEK-293T
[14] = biological target: T5, Diacylglycerol lipase-alpha (Mus musculus); assay: Inhibition of mouse DAGLalpha expressed in HEK293T cell membrane using [14C]SAG substrate at 10000 nM by scintillation counting based radio-TLC assay; format: cell membranes; conditions: HEK-293T
[15] = biological target: T2, Diacylglycerol lipase-alpha (Homo sapiens); assay: Inhibition of human DAGLalpha expressed in HEK293T cell membrane using [14C]SAG substrate at 10 uM in detergent free solution by scintillation counting based radio-TLC assay; conditions: HEK-293T
[16] = biological target: T2, Diacylglycerol lipase-alpha (Homo sapiens); assay: Inhibition of human DAGLalpha expressed in HEK293T cell membrane using [14C]SAG substrate at 10 uM in detergent free solution using JZL184 pretreated protein by scintillation counting based radio-TLC assay; format: cell membranes; conditions: HEK-293T
Method in brief: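 Same hDAGLα radio-TLC as above: Tris/CaCl2 pH 7.4, 15 min inhibitor preincubation at 37 °C, 20 μM [14C]SAG for 20 min at 37 °C, TLC with phosphorimaging, activity as (2-AG+AA)/total label.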

[17] = biological target: T6, Diacylglycerol lipase-alpha (Homo sapiens, UniProt Q9Y4D2); assay: Inhibition of human DAGLalpha
T6 sequence (Q9Y4D2 whole entry): T2 sequence (whole entry)

SMILES | inhibition [1] [%] | inhibition [2] [%] | inhibition [3] [%] | inhibition [4] [%] | inhibition [5] [%] | inhibition [6] [%] | inhibition [7] [%] | inhibition [8] [%] | IC50 [9] [nM] | inhibition [10] | inhibition [11] [%] | inhibition [12] [%] | inhibition [13] [%] | inhibition [14] [%] | inhibition [15] | inhibition [16] [%] | IC50 [17] [nM]
CCCCCCC[C@H]1OC(=O)[C@H]1CCCCCC (racemic) | 13 | 25 | 94 | 94 | 66 | 65 | 100 | 33 |  |  |  |  |  |  |  |  | 
O=S(=O)(F)Cc1ccccc1 [PHENYLMETHYLSULFONYLFLUORIDE] |  |  |  |  |  |  |  | < 0 | 833 | inactive |  |  |  |  |  |  | 
CCCCCCCCCCCCCC1CC(=O)O1 (racemic) |  | 45 | 38 | 10 |  |  | 4 | < 0 |  |  | 25 | 72 | 14 | < 0 |  |  | 
O=C(N[C@H]1COC1=O)OCc1ccccc1 |  |  | < 0 | 10 |  | 7 | 13 | < 0 |  | inactive |  |  | 17 |  | inactive | < 0 | 
O=C(NCCCCCCNC(=O)ON=C1CCCCC1)ON=C1CCCCC1 |  |  | 78 | 95 |  | 40 | 22 | < 0 | 2240 |  |  |  | 70 |  | 30% |  | 65000
CCCCCCC[C@@H]1OC(=O)[C@H]1CCCCCC (racemic) |  | 37 | 96 | 79 |  | 69 | 55 | 67 |  |  |  |  |  |  |  |  | 
